ROMK primary = human ROMK K+ channel modulation, primary screen; Tet-inducible ROMK, thallium flux fluorescence; actives lie on both sides; P48048; AID 1918; 2% of 130,000 active; B-score at 10 µM;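 active = signal ratio slope over the read window, or its plate-corrected B-score, at least 3 SD from the plate mean, either direction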;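 also: B-score of the F/F0 ratio slope over 7 to 12 s after thallium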
Target sequence (P48048 whole entry, looked up): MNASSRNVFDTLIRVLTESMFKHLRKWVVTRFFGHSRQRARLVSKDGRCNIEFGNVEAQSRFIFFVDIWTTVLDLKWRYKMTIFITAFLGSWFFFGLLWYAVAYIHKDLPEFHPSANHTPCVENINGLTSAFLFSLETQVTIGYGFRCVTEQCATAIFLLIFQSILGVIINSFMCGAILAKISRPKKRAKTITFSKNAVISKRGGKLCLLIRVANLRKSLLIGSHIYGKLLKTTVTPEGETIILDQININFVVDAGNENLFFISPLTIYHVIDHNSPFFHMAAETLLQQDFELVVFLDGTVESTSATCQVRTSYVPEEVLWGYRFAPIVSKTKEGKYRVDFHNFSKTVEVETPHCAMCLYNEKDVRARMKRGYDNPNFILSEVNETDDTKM
Pf gametocyte = inhibitors of late stage P. falciparum gametocyte viability. 0.065% of 150,000 active. P. falciparum stage V gametocytes, ATP luminescence, 24 h. AID 743093. inhibition, % at 10.9 µM;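 active = inhibition above the mean plus 3 SD of compounds within the control limits, set per campaign, cut at about 38% in these data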
Calb biofilm kill = mixture kills Candida albicans biofilm cells. 0.02% of 120,000 active. AID 1242. inhibition, % at 7.6 µM. C. albicans biofilm persisters + clotrimazole, fluorescence viability; primary screen in compound mixtures of four per well;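 also: compounds exposed to preformed 24 h biofilms for 48 h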
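Assay system: C. albicans biofilms / Medium: RPMI/MOPS medium, pH 7.0 / Schedule: biofilm formation 24 h, compound exposure 48 h, 37 °C / Measured by: Alamar Blue fluorescence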
Of the large screens only hits and unclear results are named; the others gave an inactive call. Shown is part of a subset that was picked to be rich in hits.

Cc1ccc(NS(=O)(=O)c2cc(OCC(N)=O)c(C)cc2Cl)cc1C	ROMK primary -3.1 (no result: Pf gametocyte)
CSC(=S)N/N=C/c1ccc(N(C)C)cc1	ROMK primary 2.7
CC(C)Cn1c(N)c(C(=O)COC(=O)c2cccnc2Cl)c(=O)n(C)c1=O	none
CC(C)c1ccc(S(=O)(=O)/N=C2/C=C(Sc3ncn[nH]3)C(=O)c3ccccc32)cc1	ROMK primary -2.6 (no result: Pf gametocyte)
COc1ccc(-c2cc(=Nc3ccc(C(=O)O)cc3)c3cc(C)ccc3o2)cc1	none (no result: Pf gametocyte)
CCCNC(=O)C1CCN(S(=O)(=O)c2cccc3nonc23)CC1	none
COc1ccc(/C=C/C(O)=C(\C#N)c2nnc(N3CCOCC3)n2-c2ccccc2)cc1OC	none
COc1ccc(C(=O)c2sc(NC(C)C)nc2N)cc1OC	ROMK primary -4.2 (no result: Calb biofilm kill)
CC[C@]12C(=O)N(C)C[C@H]([C@@H]3C(=O)N(C)C(=O)[C@@H]31)N2C(=O)c1ccc(F)cc1	none (no result: ROMK primary, Calb biofilm kill)
COc1ccc(Cn2c(=O)c3cccnc3n(Cc3ccc([N+](=O)[O-])cc3)c2=O)cc1	ROMK primary 2.8 (no result: Pf gametocyte)
Cc1ccc(/C=C2\CCC3=C2OC(N)=C(C#N)C3c2ccc(C)cc2)cc1 (stereo not drawn)	ROMK primary -4.9 (no result: Pf gametocyte, Calb biofilm kill)
Cc1cccc(C)c1NC(=O)CNCC(=O)N(C)C	none (no result: Pf gametocyte)
O=C(c1cccc(-c2ccc(O)cc2)c1)N1CCN(c2ccc(F)cc2)CC1	none (no result: Pf gametocyte)
Cc1nn(-c2ccc3ccccc3c2)c(=O)c2ccccc12	none (no result: Pf gametocyte)
CC1Cc2ccccc2N1C(=S)NC(=O)C1(C)CC1(Cl)Cl (stereo not drawn)	ROMK primary 13.4
N/N=c1\sc2ccccc2n1-c1ccccc1	none (no result: ROMK primary, Calb biofilm kill)
O=C(c1ccccc1)c1coc2c1C(=O)c1ccccc1C2=O	none
O=C(/C=C/c1ccc([N+](=O)[O-])cc1)c1cccs1	none (no result: ROMK primary)
COc1cc(NC(=O)c2cc3cccc(OC)c3o2)cc(C(=O)Nc2cccc(C(F)(F)F)c2)c1	none (no result: ROMK primary)
Cc1cccc(OC(C)C(=O)NCc2ccc(S(N)(=O)=O)cc2)c1 (stereo not drawn)	none (no result: ROMK primary)
Cc1ccccc1C(=O)NNC(=S)NC(=O)c1ccccc1	ROMK primary 2.3 (no result: Pf gametocyte)
CCc1nnc(NS(=O)(=O)c2ccc(NC(=O)Nc3ccc(OC)cc3)cc2)s1	none (no result: ROMK primary, Calb biofilm kill)
Cc1nonc1C1CCCN1Cc1cn[nH]c1-c1ccc2c(c1)OCO2 (stereo not drawn)	none
Clc1ccc(-n2ncc3c(NCc4ccco4)ncnc32)cc1	ROMK primary 3.9 (no result: Calb biofilm kill)
CCOc1ccc2nc(/N=C/c3c(C)[nH]n(-c4ccccc4)c3=O)sc2c1	ROMK primary 2.6
Cc1ccc(/C=C2\SC(=S)N(C(Cc3ccccc3)C(=O)O)C2=O)cc1 (stereo not drawn)	ROMK primary -2.99 (no result: Pf gametocyte)
O=C(O)c1ccccc1-c1ccccc1C(=O)NNc1ccc([N+](=O)[O-])cc1	none
C=CCN(CC=C)C(=S)NC(=O)c1ccc(-c2ccccc2)cc1	ROMK primary 10 (no result: Pf gametocyte, Calb biofilm kill)
COc1ccc(Cl)cc1N(CC(=O)NC1CC1)S(=O)(=O)c1ccc(C)c([N+](=O)[O-])c1	none
Cc1cccc(C(=O)NC(=S)NNC(=O)COc2ccc(Cl)cc2)c1	ROMK primary 3.3
CSC(=S)N/N=C/c1ccc(Br)cc1	none
O=C(NCc1ccc(OC(F)(F)F)cc1)c1cccc2c1C(=O)c1ccc(N3CCCCC3)cc1S2(=O)=O	none (no result: ROMK primary, Calb biofilm kill)
Nc1ccc(/C=C/C(=O)c2cccs2)cc1	ROMK primary -6
O=c1c2c3c(sc2[nH]c(=S)n1Cc1ccco1)CCC3	ROMK primary -5.5
CC(C)Sc1nc2[nH]ncc2c(=O)[nH]1	none
S=c1nc(-c2ccc(Br)cc2)[nH]c2ccccc12	none (no result: ROMK primary)
O=C(CN1C(=O)CSc2cc(S(=O)(=O)N3CCCCCC3)ccc21)NCCc1ccccc1	ROMK primary -5.5 (no result: Pf gametocyte)
O=C1CCCc2c1[nH]c1ccccc21	none (no result: Pf gametocyte, Calb biofilm kill)
O=C(CCCn1c(=S)[nH]c2ccsc2c1=O)Nc1ccc2c(c1)OCCO2	none
C/C(=N\NC(=O)c1c(Cl)c(C)nn1C)c1cccc(NC(=O)COc2ccccc2)c1	ROMK primary 4.1 (no result: Pf gametocyte, Calb biofilm kill)
Cc1noc(NS(=O)(=O)c2ccc(N/C=C\C(=O)c3ccc4c(c3)OCO4)cc2)c1C	none (no result: ROMK primary, Calb biofilm kill)
CCc1c(C2(O)CCCCC2)[nH]c2ccc(C#N)cc12	none (no result: ROMK primary, Calb biofilm kill)
O=C(NC(=S)Nc1ccc(S(=O)(=O)N2CCCCC2)cc1)c1ccccc1	ROMK primary 2.83 (no result: Calb biofilm kill)
C/C(=N\NC(=O)c1ccccc1O)C1C(=O)c2ccccc2C1=O	none (no result: Calb biofilm kill)
CCOc1ccccc1C1CC(=O)NC2=C1C(=O)CCC2 (stereo not drawn)	ROMK primary 4.7 (no result: Calb biofilm kill)
Cc1ccc(C(=O)NNC(=S)NC(=O)c2ccco2)cc1	ROMK primary 3.6
Cc1[nH][nH]c(=O)c1C(c1c(C)[nH][nH]c1=O)c1cn(Cc2cccc3ccccc23)c2ccccc12	ROMK primary -2.7 (no result: Calb biofilm kill)
CCOn1c(=O)c(=O)n(OC)c2ccccc21	none
O=C(O)c1ccc(/C=C2\SC(=Nc3ccccc3)N(c3ccccc3)C2=O)cc1	none (no result: Pf gametocyte)
CCN(CC)CCNC(=O)CSc1c2c(nc3cc(Cl)ccc13)CCCC2	none (no result: ROMK primary)
CCCCCOCC(O)CCC(=O)NN (stereo not drawn)	none (no result: Pf gametocyte, Calb biofilm kill)
COc1ccc(C(=O)/C=C/Nc2cc(C)ccn2)cc1	none
N=c1n(Cc2ccccc2)c2ccccc2n1CC(O)c1ccccc1 (stereo not drawn)	none (no result: ROMK primary, Calb biofilm kill)
C/C(=N/NC(=O)c1cc2ccccc2cc1O)C1C(=O)c2ccccc2C1=O	ROMK primary 4.8 (no result: Calb biofilm kill)
CSc1ccccc1NC(=O)Nc1cccc(Cl)c1C	none
CN(C(=O)c1ccc(NC(=O)C2CCCN(C(=O)OC(C)(C)C)C2)cc1)C1CCC1 (stereo not drawn)	none (no result: ROMK primary, Calb biofilm kill)
COc1cc2c(cc1OC)CN(C(=S)Nc1ccc(C)cc1C)CC2	Pf gametocyte 47.5
COc1ccc([N+](=O)[O-])c(OC)c1C(=O)NC(=O)Nc1c(F)cc(F)cc1F	none (no result: ROMK primary)
O=C(Nc1cnn(C23CC4CC(CC(C4)C2)C3)c1)c1cc(-c2ccccc2)on1	none (no result: Pf gametocyte, Calb biofilm kill)
CCN(CC)CCCNCC(=O)Nc1ccc2c(c1)CCC2	none
CC(NC(=O)CCc1nnc(CCCc2ccccc2)o1)c1ccccc1 (stereo not drawn)	Pf gametocyte 50
COc1ccc(OCCn2c(=N)n(CCO)c3ccccc32)cc1	none (no result: Calb biofilm kill)
O=C(NCc1ccco1)c1sc(=S)n2c1[nH]c(=O)c1ccccc12	ROMK primary -3.7 (no result: Calb biofilm kill)
N#CNC(=Nc1ccc(Cl)cc1)Oc1ccccc1	none
CCn1ncc(Br)c1C(=O)Nc1ccn(C23CC4CC(CC(C4)C2)C3)n1	none (no result: ROMK primary, Pf gametocyte)
COc1cccc(C(=O)/C=C/Nc2ccc(S(=O)(=O)Nc3onc(C)c3C)cc2)c1	none (no result: ROMK primary)
CCOC(=O)C1=C(N)OC2=C(C(=O)CC(C)(C)C2)C1c1cccs1 (stereo not drawn)	none (no result: Pf gametocyte)
O=C1c2[nH]nc(-c3ccccc3O)c2C(c2ccc(F)cc2)N1CC1CCCO1 (stereo not drawn)	none (no result: Calb biofilm kill)
COc1ccc(N2CCN(C(CNC(=O)C(=O)NCc3ccc4c(c3)OCO4)c3ccco3)CC2)cc1 (stereo not drawn)	none
Cc1cc(=O)oc2cc(OCC(=O)OCC(=O)N(C)C3CCS(=O)(=O)C3)ccc12 (stereo not drawn)	none (no result: ROMK primary)
COc1ccc(/C=N/Nc2ccccn2)c(OC)c1OC	none
Nc1ccccc1Oc1c(F)c(F)c(Oc2ccccc2N)c(F)c1F	none
S=c1nc(-c2ccccc2)[nH]c2ccccc12	ROMK primary 7.3
C=CCNC(=S)NNC(=O)CC12CC3CC(CC(C3)C1)C2	none (no result: ROMK primary)
O=C(Nc1cccc(Cl)c1Cl)c1cc(S(=O)(=O)NCCc2ccccc2)ccc1F	none (no result: Pf gametocyte)
Cc1ccc(C(=O)NNC(=S)NC(=O)c2ccc(Cl)cc2Cl)cc1	ROMK primary 5.8 (no result: Calb biofilm kill)
OCC1(Cc2cccc(C(F)(F)F)c2)CCN(Cc2cc(F)cc(F)c2)CC1	none
O=C1CCCC(=O)C1=Cc1c[nH]c2ccccc12	ROMK primary -4.1 (no result: Calb biofilm kill)
O=C(CN1C(=O)CSc2ccc(S(=O)(=O)N3CCOCC3)cc21)NCc1cccnc1	none
COc1ccc(-n2ncc3c(NCc4ccco4)ncnc32)cc1	none (no result: Calb biofilm kill)
